According to ChEMBL document CHEMBL1147446, “Antagonists of human CCR5 receptor containing 4-(pyrazolyl)piperidine side chains. Part 3: SAR studies on the benzylpyrazole segment” (Bioorg Med Chem Lett, 2004):

Assays:
in vivo [1] = details: rat, plasma
in vivo [2] = details: rat
in vivo [3] = details: rat; remark: listed apart in the source
HeLa [4] = assay: Antiviral activities in a cell culture HIV-1 infectivity inhibition assay using HeLa cells; assay type: functional; details: Homo sapiens
[5] = target: C-C chemokine receptor type 5 (Homo sapiens, UniProt P51681); assay: Inhibitory concentration for displacement of [125I]-MIP-1 alpha from recombinant human CC chemokine receptor 5 (CCR5) expressed in CHO cell; assay type: cell-based
C-C chemokine receptor type 5, sequence (P51681 whole entry): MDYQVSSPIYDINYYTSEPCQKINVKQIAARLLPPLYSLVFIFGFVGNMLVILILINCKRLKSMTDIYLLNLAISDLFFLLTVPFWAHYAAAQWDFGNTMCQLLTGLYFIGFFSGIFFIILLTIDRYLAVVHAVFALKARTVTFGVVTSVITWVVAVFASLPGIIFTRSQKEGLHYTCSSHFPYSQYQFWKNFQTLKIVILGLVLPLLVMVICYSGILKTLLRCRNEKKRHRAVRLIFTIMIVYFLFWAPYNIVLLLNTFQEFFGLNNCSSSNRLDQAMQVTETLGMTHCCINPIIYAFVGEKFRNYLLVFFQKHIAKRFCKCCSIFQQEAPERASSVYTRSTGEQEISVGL
Procedure, shortened: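 Competitive binding to CCR5 on CHO cell membranes, read as displacement of [125I]-labeled MIP-1α. IC50 values are means of triplicate determinations. Standard errors were normally <15% within an assay. Assay-to-assay variation was within ±2-fold, judged from a standard compound.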

HeLa [6] = assay: Antiviral activities in a cell culture HIV-1 infectivity inhibition assay using HeLa cells plus 50% normal human serum; assay type: functional
[7] = Half life in dog (dosed as a mixture of five compounds at 0.5 mpk each via iv only); assay type: ADME, organism-based, Canis lupus familiaris; details: in vivo
Procedure, shortened: (§1)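 Dogs received a five-compound cassette by iv only, 0.5 mpk of each compound.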

[8] = Plasma clearance in dog (dosed as a mixture of five compounds at 0.5 mpk each via iv only); assay type: ADME, organism-based, Canis lupus familiaris; details: read-out: Clp
Procedure, shortened: as §1

Canis familiaris = assay: […] AUCN in dog ( (dosed as a mixture of five compounds at 0.5 mpk each via iv only); assay type: ADME, organism-based, Canis lupus familiaris; details: in vivo

SMILES	clearance (in vivo [1])	half-life (in vivo [2])	bioavailability (in vivo [3])	IC90 (HeLa [4])	IC50 [5]	IC90 (HeLa [6])	half-life [7]	clearance [8]	AUC N (Canis familiaris)
CC[C@H](C)[C@H](C(=O)O)N1C[C@H](CN2CCC(c3cc(Cc4ccc(C(C)C)cc4)nn3CC)CC2)[C@@H](c2cccc(F)c2)C1	3.3 mL/min/kg	1.18 h	19%	< 0.14 nM	0.3 nM	11 nM			
CCn1nc(Cc2ccc(OC(C)C)cc2)cc1C1CCN(C[C@H]2CN([C@@H](C(=O)O)C(C)(C)C)C[C@@H]2c2cccc(F)c2)CC1	0.98 mL/min/kg	1.4 h	49%	< 0.14 nM	0.7 nM	11 nM			
CCn1nc(Cc2ccc(OC3CCC3)cc2)cc1C1CCN(C[C@H]2CN([C@@H](C(=O)O)C(C)(C)C)C[C@@H]2c2cccc(F)c2)CC1	0.62 mL/min/kg	3.5 h	65%	0.4 nM	0.7 nM	33 nM			
CC[C@@H](C)[C@H](C(=O)O)N1C[C@H](CN2CCC(c3cc(Cc4ccc(OC5CCC5)cc4)nn3CC)CC2)[C@@H](c2cccc(F)c2)C1	0.75 mL/min/kg	2.1 h	26%	< 0.14 nM	0.4 nM	33 nM			
CCn1nc(Cc2ccc(F)cc2)cc1C1CCN(C[C@H]2CN([C@@H](C(=O)O)C(C)C)C[C@@H]2c2cccc(F)c2)CC1	7.6 mL/min/kg	0.91 h	7.8%	11 nM	1.1 nM	> 300 nM			
CCn1nc(Cc2cccc(F)c2)cc1C1CCN(C[C@H]2CN([C@@H](C(=O)O)C(C)C)C[C@@H]2c2cccc(F)c2)CC1	3.9 mL/min/kg	0.8 h	40%	11 nM	1.3 nM	300 nM			
CC[C@H](C)[C@H](C(=O)O)N1C[C@H](CN2CCC(c3cc(Cc4ccc(OC5CC5)cc4)nn3CC)CC2)[C@@H](c2cccc(F)c2)C1	1.9 mL/min/kg	1 h	36%	< 0.14 nM	0.3 nM	11 nM			
CCn1nc(Cc2ccc(-c3ccccc3)cc2)cc1C1CCN(C[C@H]2CN([C@@H](C(=O)O)C(C)C)C[C@@H]2c2cccc(F)c2)CC1	0.32 mL/min/kg	5.7 h	26%	< 0.14 nM	0.3 nM	100 nM			
CCOc1ccc(Cc2cc(C3CCN(C[C@H]4CN([C@@H](C(=O)O)[C@@H](C)CC)C[C@@H]4c4cccc(F)c4)CC3)n(CC)n2)cc1	4.4 mL/min/kg	0.98 h	5.9%	< 0.14 nM	0.6 nM	33 nM			
CC[C@@H](C)[C@H](C(=O)O)N1C[C@H](CN2CCC(c3cc(Cc4ccc(OC(C)(C)C)cc4)nn3CC)CC2)[C@@H](c2cccc(F)c2)C1	0.97 mL/min/kg	2.7 h	23%	< 0.14 nM	1.6 nM	3.7 nM			
CCOc1ccc(Cc2cc(C3CCN(C[C@H]4CN([C@@H](C(=O)O)C(C)(C)C)C[C@@H]4c4cccc(F)c4)CC3)n(CC)n2)cc1	1.7 mL/min/kg	1.4 h	68%	0.4 nM	0.9 nM	33 nM	1.8 h	13 mL/min/kg	2.3 uM hr dose-1
CCCCOc1ccc(Cc2cc(C3CCN(C[C@H]4CN([C@@H](C(=O)O)[C@@H](C)CC)C[C@@H]4c4cccc(F)c4)CC3)n(CC)n2)cc1	4.8 mL/min/kg	1.2 h	22%	0.4 nM	1 nM	11 nM			
CCn1nc(Cc2ccc(C(C)(C)C)cc2)cc1C1CCN(C[C@H]2CN([C@@H](C(=O)O)C(C)(C)C)C[C@@H]2c2cccc(F)c2)CC1	1.1 mL/min/kg	2.5 h	77%	0.4 nM	0.4 nM	33 nM			
CC[C@H](C)[C@H](C(=O)O)N1C[C@H](CN2CCC(c3cc(Cc4ccc(OC5CCC5)cc4)nn3CC)CC2)[C@@H](c2cccc(F)c2)C1	2.7 mL/min/kg	1.2 h	68%	< 0.14 nM	1.3 nM	11 nM			
CCn1nc(Cc2ccc(OC(C)(C)C)cc2)cc1C1CCN(C[C@H]2CN([C@@H](C(=O)O)C3CCCCC3)C[C@@H]2c2cccc(F)c2)CC1	27 mL/min/kg	1 h	19%	< 0.14 nM	0.5 nM	11 nM			
CC[C@H](C)[C@H](C(=O)O)N1C[C@H](CN2CCC(c3cc(Cc4ccc(OC(C)(C)C)cc4)nn3CC)CC2)[C@@H](c2cccc(F)c2)C1	4 mL/min/kg	1.1 h	76%	< 0.14 nM	1.3 nM	11 nM			
CCn1nc(Cc2ccc(S(C)(=O)=O)cc2)cc1C1CCN(C[C@H]2CN([C@@H](C(=O)O)C(C)C)C[C@@H]2c2cccc(F)c2)CC1	11 mL/min/kg	0.38 h	5.4%	3.7 nM	3.5 nM	33 nM			
CC[C@H](C)[C@H](C(=O)O)N1C[C@H](CN2CCC(c3cc(Cc4ccc(C(C)(C)C)cc4)nn3CC)CC2)[C@@H](c2cccc(F)c2)C1	1.6 mL/min/kg	1.4 h	9.2%	0.4 nM	0.3 nM	11 nM			
CC[C@@H](C)[C@H](C(=O)O)N1C[C@H](CN2CCC(c3cc(Cc4ccc(C#N)cc4)nn3CC)CC2)[C@@H](c2cccc(F)c2)C1	9.8 mL/min/kg	0.74 h	3.1%	0.4 nM	1.3 nM	33 nM			

SMILES	clearance (in vivo [1])	half-life (in vivo [2])	bioavailability (in vivo [3])	IC90 (HeLa [4])	IC50 [5]	IC90 (HeLa [6])	half-life [7]	clearance [8]	AUC N (Canis familiaris)
CCn1nc(Cc2ccc(Oc3ccccc3)cc2)cc1C1CCN(C[C@H]2CN([C@@H](C(=O)O)C(C)(C)C)C[C@@H]2c2cccc(F)c2)CC1				3.7 nM	0.4 nM	300 nM			
CCn1nc(Cc2cc(F)cc(F)c2)cc1C1CCN(C[C@H]2CN([C@@H](C(=O)O)C3CCCCC3)C[C@@H]2c2cccc(F)c2)CC1				< 0.14 nM	0.9 nM	11 nM			
CC[C@@H](C)[C@H](C(=O)O)N1C[C@H](CN2CCC(c3cc(Cc4ccc(OCC(F)(F)F)cc4)nn3CC)CC2)[C@@H](c2cccc(F)c2)C1				3.7 nM	0.5 nM	100 nM			
CC[C@@H](C)[C@H](C(=O)O)N1C[C@H](CN2CCC(c3cc(Cc4ccc5ccccc5c4)nn3CC)CC2)[C@@H](c2cccc(F)c2)C1				< 0.14 nM	0.2 nM	300 nM			
CCn1nc(Cc2ccc(O)cc2)cc1C1CCN(C[C@H]2CN([C@@H](C(=O)O)C(C)C)C[C@@H]2c2cccc(F)c2)CC1				1.2 nM	0.6 nM	33 nM			
CCn1nc(Cc2ccc(-c3ccccc3)cc2)cc1C1CCN(C[C@H]2CN([C@@H](C(=O)O)C(C)(C)C)C[C@@H]2c2cccc(F)c2)CC1	0.23 mL/min/kg	8.9 h	33%	1.2 nM	0.6 nM	100 nM			
CCn1nc(Cc2ccc(Cl)cc2)cc1C1CCN(C[C@H]2CN([C@@H](C(=O)O)C(C)C)C[C@@H]2c2cccc(F)c2)CC1				3.7 nM	1.3 nM	300 nM			
CC[C@H](C)[C@H](C(=O)O)N1C[C@H](CN2CCC(c3cc(Cc4cccc(C#N)c4)nn3CC)CC2)[C@@H](c2cccc(F)c2)C1				< 0.14 nM	0.9 nM	11 nM			
CCn1nc(Cc2ccccc2F)cc1C1CCN(C[C@H]2CN([C@@H](C(=O)O)C(C)C)C[C@@H]2c2cccc(F)c2)CC1				11 nM	2.2 nM	> 300 nM			
CCCOc1ccc(Cc2cc(C3CCN(C[C@H]4CN([C@@H](C(=O)O)C(C)(C)C)C[C@@H]4c4cccc(F)c4)CC3)n(CC)n2)cc1				0.4 nM	0.8 nM	300 nM			
CC[C@@H](C)[C@H](C(=O)O)N1C[C@H](CN2CCC(c3cc(Cc4ccccc4)nn3CC)CC2)[C@@H](c2cccc(F)c2)C1				0.4 nM	0.9 nM	300 nM			
CC[C@@H](C)[C@H](C(=O)O)N1C[C@H](CN2CCC(c3cc(Cc4ccc(C(F)(F)F)cc4)nn3CC)CC2)[C@@H](c2cccc(F)c2)C1				0.4 nM	0.5 nM	100 nM			
CC[C@H](C)[C@H](C(=O)O)N1C[C@H](CN2CCC(c3cc(Cc4ccc(OC(C)C)cc4)nn3CC)CC2)[C@@H](c2cccc(F)c2)C1				< 0.14 nM	0.8 nM	33 nM			
CCn1nc(Cc2cc(F)cc(F)c2)cc1C1CCN(C[C@H]2CN([C@@H](C(=O)O)C(C)C)C[C@@H]2c2cccc(F)c2)CC1				11 nM	2.6 nM	300 nM			
CCn1nc(Cc2ccc(C(F)(F)F)cc2)cc1C1CCN(C[C@H]2CN([C@@H](C(=O)O)C3CCCCC3)C[C@@H]2c2cccc(F)c2)CC1				0.4 nM	1.5 nM	33 nM			
CCn1nc(Cc2ccc(S(C)(=O)=O)cc2)cc1C1CCN(C[C@H]2CN([C@@H](C(=O)O)C3CCCCC3)C[C@@H]2c2cccc(F)c2)CC1				0.4 nM	2.3 nM	11 nM			
CCCCOc1ccc(Cc2cc(C3CCN(C[C@H]4CN([C@@H](C(=O)O)C5CCCCC5)C[C@@H]4c4cccc(F)c4)CC3)n(CC)n2)cc1				0.4 nM	0.8 nM	33 nM			
CCOc1cccc(Cc2cc(C3CCN(C[C@H]4CN([C@@H](C(=O)O)[C@@H](C)CC)C[C@@H]4c4cccc(F)c4)CC3)n(CC)n2)c1				< 0.14 nM	0.9 nM	100 nM			
